pKi: −log10 of the molar value.
Columns and labels:
[1] = molecular target: T1, Corticotropin-releasing factor receptor 1 (Homo sapiens, UniProt P34998); assay: Antagonist activity at human recombinant CRF1 receptor expressed in CHO cells assessed as inhibition of CRF-induced cAMP production; format: functional, cell-based
T1 sequence (P34998 whole entry): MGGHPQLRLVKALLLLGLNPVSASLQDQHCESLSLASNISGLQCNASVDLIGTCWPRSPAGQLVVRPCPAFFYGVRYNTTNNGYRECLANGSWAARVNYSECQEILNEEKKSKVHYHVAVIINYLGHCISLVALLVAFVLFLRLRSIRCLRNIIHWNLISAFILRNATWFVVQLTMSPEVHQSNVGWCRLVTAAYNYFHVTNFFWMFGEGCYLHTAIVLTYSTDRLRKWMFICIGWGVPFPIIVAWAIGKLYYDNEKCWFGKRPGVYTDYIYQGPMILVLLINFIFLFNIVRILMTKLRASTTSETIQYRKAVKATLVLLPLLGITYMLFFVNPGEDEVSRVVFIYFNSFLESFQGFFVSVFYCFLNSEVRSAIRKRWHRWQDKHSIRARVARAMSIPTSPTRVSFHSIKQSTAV
Summary of the method: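 CHO cells stably expressing recombinant human CRF-1, grown in DMEM:F12 with 10% FBS, 1% Glutamax and Geneticin at 37 °C, 5% CO2 to 70% confluence. hCRF (10 nM final) added with compound to 10,000 cells/well in PBS with IBMX. cAMP read by enzyme-fragment complementation kit. 0.5-log serial dilutions, repeated tests, 4-parameter logistic IC50. Ki by Cheng–Prusoff from agonist EC50 measured the same day.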

Liver microsomes [2] = assay: Intrinsic clearance in human liver microsomes assessed per mg of protein; format: ADME, Microsome
Liver microsomes [3] = assay: Intrinsic clearance in rat liver microsomes assessed per mg of protein; format: ADME, Microsome
[4] = Half life in rat at 0.1 mg/kg, iv and 5 mg/kg, po; format: ADME, organism-based; settings: in vivo
[5] = Chemical stability at pH 1.2 assessed as compound remaining at 50 degC after 14 days; format: physicochemical; settings: buffer, read-out: Stability
[6] = Bioavailability in rat at 0.1 mg/kg, iv and 5 mg/kg, po; format: ADME, organism-based; settings: in vivo
[7] = Chemical stability of the compound; format: physicochemical
[8] = Volume of distribution in rat at 0.1 mg/kg, iv and 5 mg/kg, po; format: ADME, organism-based; settings: in vivo
[9] = Clearance in rat at 0.1 mg/kg, iv and 5 mg/kg, po; format: ADME, organism-based; settings: in vivo

CCCN(CCO)c1nc(C)nc2c1c(C)nn2-c1ccc(OC)cc1C
pKi [1]: 6.89
clearance (Liver microsomes [2]): 80 µL/min/mg
clearance (Liver microsomes [3]): 117 µL/min/mg

CCCNCc1nccn1Nc1nc(C)nc2c1c(C)nn2-c1ccc(OC)cc1C
pKi [1]: 6.40
clearance (Liver microsomes [2]): 96 µL/min/mg
clearance (Liver microsomes [3]): 67 µL/min/mg

CCC[C@@H](CO)Nc1nc(C)nc2c1c(C)nn2-c1ccc(OC)cc1C
pKi [1]: 6.24
clearance (Liver microsomes [2]): 10 µL/min/mg
clearance (Liver microsomes [3]): 36 µL/min/mg

CCC(CC)Nc1nc(C)nc2c1cnn2-c1ccc(OC)cc1C
pKi [1]: 7.07
clearance (Liver microsomes [2]): 15 µL/min/mg
clearance (Liver microsomes [3]): 246 µL/min/mg

CCN(CCOC)c1nc(C)nc2c1c(C)nn2-c1ccc(OC)cc1C
pKi [1]: 6.93
clearance (Liver microsomes [2]): 117 µL/min/mg
clearance (Liver microsomes [3]): 104 µL/min/mg

CCCN(CCOC)c1nc(C)nc2c1c(C)nn2-c1ccc(C(N)=O)nc1C
pKi [1]: 6.24
clearance (Liver microsomes [2]): 38 µL/min/mg
clearance (Liver microsomes [3]): 13 µL/min/mg

CCCN(CCOC)c1nc(C)nc2c1c(C)nn2-c1cnc(N(C)C)cc1C
pKi [1]: 6.74
clearance (Liver microsomes [2]): 160 µL/min/mg
clearance (Liver microsomes [3]): 206 µL/min/mg

COCCN(CCOC)c1nc(C)nc2c1c(C)nn2-c1ccc(OC)cc1C
pKi [1]: 6.71
clearance (Liver microsomes [2]): 66 µL/min/mg
clearance (Liver microsomes [3]): 47 µL/min/mg

CCCN(CCOC)c1nc(C)nc2c1c(C)nn2-c1ccc(C(N)=O)cc1C
pKi [1]: 6.56
clearance (Liver microsomes [2]): 17 µL/min/mg
clearance (Liver microsomes [3]): 22 µL/min/mg

CCC[C@H](CO)Nc1nc(C)nc2c1c(C)nn2-c1ccc(OC)cc1C
pKi [1]: 7.12
clearance (Liver microsomes [2]): 23 µL/min/mg
clearance (Liver microsomes [3]): 41 µL/min/mg

CCCN(CCOC)c1nc(C)nc2c1c(C)nn2-c1ccc(OC)cc1C
pKi [1]: 7.89
clearance (Liver microsomes [2]): 172 µL/min/mg
clearance (Liver microsomes [3]): 23 µL/min/mg

CCCN(CCOC)c1nc(C)nc2c1c(C)nn2-c1ccc(OC)nc1C
pKi [1]: 7.37
clearance (Liver microsomes [2]): 117 µL/min/mg
clearance (Liver microsomes [3]): 163 µL/min/mg

CC[C@H](CO)Nc1nc(C)nc2c1c(C)nn2-c1ccc(OC)cc1C
pKi [1]: 5.95
clearance (Liver microsomes [2]): < 7 µL/min/mg
clearance (Liver microsomes [3]): 23 µL/min/mg

CCCNCc1nc(Nc2nc(C)nc3c2c(C)nn3-c2ccc(OC)cc2C)no1
pKi [1]: 6.91
clearance (Liver microsomes [2]): 29 µL/min/mg
clearance (Liver microsomes [3]): 58 µL/min/mg

CCCNCc1noc(Nc2nc(C)nc3c2c(C)nn3-c2ccc(OC)cc2C)n1
pKi [1]: 7.08
clearance (Liver microsomes [2]): 51 µL/min/mg
clearance (Liver microsomes [3]): 66 µL/min/mg

CCCN(CC(=O)N(C)C)c1nc(C)nc2c1c(C)nn2-c1ccc(OC)cc1C
pKi [1]: 5.85
clearance (Liver microsomes [2]): 18 µL/min/mg
clearance (Liver microsomes [3]): 22 µL/min/mg

CCCN(CCOC)c1nc(C)nc2c1c(C)nn2-c1ccc(OC)cc1OC
pKi [1]: 7.13
clearance (Liver microsomes [2]): 86 µL/min/mg
clearance (Liver microsomes [3]): 90 µL/min/mg

CC[C@@H](COC)Nc1nc(C)nc2c1c(C)nn2-c1ccc(OC)cc1C
pKi [1]: 6.87
clearance (Liver microsomes [2]): 52 µL/min/mg
clearance (Liver microsomes [3]): 105 µL/min/mg

CCCNCc1cncn1Nc1nc(C)nc2c1c(C)nn2-c1ccc(OC)cc1C
pKi [1]: 5.60
clearance (Liver microsomes [2]): 196 µL/min/mg
clearance (Liver microsomes [3]): 85 µL/min/mg

CCCNCc1nnc(Nc2nc(C)nc3c2c(C)nn3-c2ccc(OC)cc2C)o1
pKi [1]: 6.00
clearance (Liver microsomes [2]): 34 µL/min/mg
clearance (Liver microsomes [3]): 40 µL/min/mg

CCCN(CCOC)c1nc(C)nc2c1c(C)nn2-c1ccc(C#N)cc1C#N
pKi [1]: 6.20
clearance (Liver microsomes [2]): 151 µL/min/mg
clearance (Liver microsomes [3]): 166 µL/min/mg

COc1ccc(-n2nc(C)c3c(NC(C4CC4)C4CC4)nc(C)nc32)c(C)c1
pKi [1]: 7.46
clearance (Liver microsomes [2]): < 12 µL/min/mg
clearance (Liver microsomes [3]): 24 µL/min/mg

CC[C@@H](CO)Nc1nc(C)nc2c1c(C)nn2-c1ccc(OC)cc1C
pKi [1]: 6.21
clearance (Liver microsomes [2]): < 7 µL/min/mg
clearance (Liver microsomes [3]): 27 µL/min/mg

CCCN(CCOC)c1nc(C)nc2c1c(C)nn2-c1ccc(OC)nc1OC
pKi [1]: 7.77
clearance (Liver microsomes [2]): 218 µL/min/mg
clearance (Liver microsomes [3]): 159 µL/min/mg

COc1ccc(-n2ncc3c(NC(C4CC4)C4CC4)nc(C)nc32)c(C)c1
half-life [4]: 1.9 h
remaining at 336 h [5]: 51%
pKi [1]: 7.49
bioavailability [6]: 43%
Stability [7]: Stable
Vd [8]: 7 L/kg
clearance (Liver microsomes [2]): < 11 µL/min/mg
clearance (Liver microsomes [3]): 25 µL/min/mg
clearance [9]: 27 mL/min/kg

CCCN(CCOC)c1nc(C)nc2c1c(C)nn2-c1ccc(C#N)cc1C
pKi [1]: 7.00
clearance (Liver microsomes [2]): 147 µL/min/mg
clearance (Liver microsomes [3]): < 11 µL/min/mg

CCC(CC)Nc1nc(C)nc2c1c(C)nn2-c1ccc(OC)cc1C
pKi [1]: 7.38
clearance (Liver microsomes [2]): 64 µL/min/mg
clearance (Liver microsomes [3]): 72 µL/min/mg

CCCCN(CC)c1nc(C)nc2c1c(C)nn2-c1c(C)cc(C)cc1C
pKi [1]: 8.05
clearance (Liver microsomes [2]): > 320 µL/min/mg

CCCN(CCOC)c1nc(C)nc2c1cnn2-c1ccc(OC)cc1C
pKi [1]: 6.88
clearance (Liver microsomes [2]): 16 µL/min/mg
clearance (Liver microsomes [3]): 387 µL/min/mg

CC[C@H](COC)Nc1nc(C)nc2c1c(C)nn2-c1ccc(OC)cc1C
pKi [1]: 6.68
clearance (Liver microsomes [2]): 37 µL/min/mg
clearance (Liver microsomes [3]): 53 µL/min/mg

Source: ChEMBL document CHEMBL1156069, “Optimising metabolic stability in lipophilic chemical space: the identification of a metabolically stable pyrazolopyrimidine CRF-1 receptor antagonist” (Bioorg Med Chem Lett, 2009)
